Data from ChEMBL document CHEMBL1151697, “Synthesis and structure-activity relationships for biphenyl H3 receptor antagonists with moderate anti-cholinesterase activity” (Bioorg Med Chem, 2008).
Calls of active or inactive are those of the source. No cut-off for these calls is given here.

How the values were obtained:
[1] = molecular target: T1, Acetylcholinesterase (Rattus norvegicus) (UniProt P37136); assay: Inhibition of acetylcholinesterase in Wistar rat brain homogenate at upto 1 to 100 uM by Ellman's method; assay type: tissue-based
T1 sequence (whole entry): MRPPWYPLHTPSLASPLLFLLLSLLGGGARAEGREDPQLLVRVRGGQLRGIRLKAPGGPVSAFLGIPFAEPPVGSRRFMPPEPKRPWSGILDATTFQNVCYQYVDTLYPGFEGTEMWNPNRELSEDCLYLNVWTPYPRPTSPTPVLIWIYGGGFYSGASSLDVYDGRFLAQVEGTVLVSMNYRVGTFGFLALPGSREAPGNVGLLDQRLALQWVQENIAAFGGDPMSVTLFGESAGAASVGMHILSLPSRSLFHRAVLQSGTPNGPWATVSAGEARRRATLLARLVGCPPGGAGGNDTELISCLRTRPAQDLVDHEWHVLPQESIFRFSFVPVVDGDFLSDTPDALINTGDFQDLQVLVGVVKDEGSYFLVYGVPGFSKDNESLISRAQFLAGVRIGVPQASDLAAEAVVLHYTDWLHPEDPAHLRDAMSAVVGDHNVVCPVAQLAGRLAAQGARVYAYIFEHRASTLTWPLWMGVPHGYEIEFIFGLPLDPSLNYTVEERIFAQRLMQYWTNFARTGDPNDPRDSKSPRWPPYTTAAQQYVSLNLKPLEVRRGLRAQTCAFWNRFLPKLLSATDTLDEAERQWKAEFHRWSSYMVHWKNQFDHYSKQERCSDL
Method in brief: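 Male Wistar rat (150–200 g) brain homogenate in 0.1 M phosphate buffer (pH 8.0) with DTNB (5 mM) and compound at 1–100 µM. Reaction started at 37 °C by adding acetylthiocholine (75 mM solution) and stopped after 15 min with 4% formalin. 5-Thio-2-nitrobenzoate absorbance at 412 nm. Percent inhibition versus control; reported as pIC50.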

[2] = molecular target: Histamine H1 receptor (Cavia porcellus) (UniProt P31389); assay: Antagonist activity at histamine H1 receptor in guinea pig terminal ileum at upto 10 uM; assay type: functional, tissue-based
Method in brief: (§1)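 Guinea-pig (250–350 g) terminal ileum (H1) suspended isometrically in Krebs–Henseleit at 37 °C, aerated 95% O2–5% CO2. Cumulative histamine curves (1 nM to 1 µM) run without and with compound up to 10 µM. pKB (apparent pA2) from Furchgott's equation; pD2′ from Van Rossum's equation when antagonism was non-surmountable.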

Histamine H3 receptor [3] = molecular target: T2, Histamine H3 receptor (Homo sapiens, UniProt Q9Y5N1); assay: Displacement of [3H]RAMHA from human histamine H3 receptor expressed in SK-N-MC cells; assay type: cell-based
Method in brief: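 SK-N-MC membranes bearing human H3 incubated 60 min at room temperature with 0.5 nM [3H]-(R)-α-methylhistamine and competitor (0.01 nM to 10 µM). Rapid filtration, two washes in ice-cold 50 mM Tris–HCl/5 mM EDTA. Nonspecific binding with 10 µM histamine. pKi via Cheng–Prusoff; means of 4–6 experiments.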

SK-N-MC [4] = assay: Cytotoxicity against human SK-N-MC cells at 1 uM after 6 hrs by MTT test; assay type: functional, cell-based
Method in brief: (§2)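 MTT viability test: SK-N-MC cells held 6 h with compound (1–10 µM) or vehicle. MTT (5 mg/ml stock) added for 3 h, cells washed in PBS, formazan dissolved in 0.1 N HCl in isopropanol, absorbance read at 570 nm. Viability given relative to control.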

SK-N-MC [5] = assay: Cytotoxicity against human SK-N-MC cells at 10 uM after 6 hrs by MTT test; assay type: functional, cell-based; method in brief: as §2
[6] = molecular target: Histamine H2 receptor (Cavia porcellus) (UniProt P47747); assay: Antagonist activity at histamine H2 receptor in guinea pig atrium assessed as changes in rate of spontaneous beat at upto 1 uM; assay type: functional, tissue-based; conditions: Cardiac atrium
Method in brief: (§3)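 Guinea-pig atria (H2) in Ringer–Locke at 31 °C (mM: NaCl 154.0, KCl 5.6, CaCl2 1.08, NaHCO3 5.95, glucose 11.1), gassed 95% O2–5% CO2. Spontaneous beating rate recorded by cardiotachograph. Cumulative dimaprit curves (0.1–100 µM) run without and with compound up to 10 µM. Affinity given as pKB by Furchgott, or as pD2′ by Van Rossum if non-surmountable.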

Histamine H4 receptor [7] = molecular target: T3, Histamine H4 receptor (Homo sapiens, UniProt Q9H3N8); assay: Displacement of [3H]histamine from human histamine H4 receptor expressed in SK-N-MC cells at upto 10 uM
[8] = molecular target: Histamine H3 receptor (Cavia porcellus) (UniProt Q9JI35); assay: Antagonist activity at histamine H3 receptor in electrically-stimulated guinea pig ileum assessed as inhibition of (R)-alpha-methylhistamine-induced twitch contraction in presence of 1 uM mepyramine; assay type: functional, tissue-based
Method in brief: (§4)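 Guinea-pig ileum, electrically stimulated (0.1 Hz, 1 ms, submaximal voltage). Twitch inhibition by cumulative (R)-α-methylhistamine (1 nM to 1 µM) with 1 µM mepyramine present. Compounds tested at 1 nM to 30 µM. Potency as pKB from Furchgott's equation, or as pD2′ (Van Rossum) for non-surmountable antagonism.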

Histamine H3 receptor [9] = molecular target: Histamine H3 receptor (Rattus norvegicus, UniProt Q9QYN8); assay: Displacement of [3H]RAMHA from histamine H3 receptor in Wistar rat brain membrane; assay type: cell membranes
Method in brief: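 Membranes from male Wistar rat brain (150–200 g) incubated 45 min with 0.5 nM [3H]RAMHA and compound (0.03 nM to 10 µM) in 50 mM Tris–HCl pH 7.4, 50 mM NaCl, 0.5 mM EDTA. Vacuum filtration, two ice-cold buffer rinses. Nonspecific binding set with 10 µM thioperamide. pKi by Cheng–Prusoff.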

Histamine H3 receptor [10] = molecular target: T2, Histamine H3 receptor; assay: Antagonist activity at human histamine H3 receptor expressed in SK-N-MC cells by CRE-mediated beta-galactosidase reporter gene assay administered 10 mins before (R)-alpha-methylhistamine challenge after 6 hrs; assay type: functional, cell-based
Method in brief: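 SK-N-MC cells stably carrying human H3 and a β-galactosidase reporter. Compound added to medium, forskolin 5 min later, then (R)-α-methylhistamine 10 min after compound; 6 h at 37 °C. Cells lysed in phosphate assay buffer (pH 8) with 0.5% Triton and 40 mM β-mercaptoethanol; β-galactosidase read at 570 nm. Means of 4–6 experiments.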

Acetylcholinesterase = molecular target: T4, Acetylcholinesterase (Rattus norvegicus, UniProt P37136); assay: Inhibition of acetylcholinesterase in Wistar rat brain homogenate by Ellman's method; assay type: tissue-based
T4 sequence (P37136 whole entry): T1 sequence (whole entry)

[11] = molecular target: T1, Acetylcholinesterase (Rattus norvegicus); assay: Inhibition of acetylcholinesterase in Wistar rat brain homogenate at upto 10 uM by Ellman's method; assay type: tissue-based
[12] = molecular target: Histamine H1 receptor (Cavia porcellus) (UniProt P31389); assay: Antagonist activity at histamine H1 receptor in guinea pig terminal ileum; assay type: functional, tissue-based; method in brief: as §1
[13] = molecular target: Histamine H2 receptor (Cavia porcellus) (UniProt P47747); assay: Antagonist activity at histamine H2 receptor in guinea pig atrium assessed as changes in rate of spontaneous beat at upto 10 uM; assay type: functional, tissue-based; conditions: Cardiac atrium; method in brief: as §3
Histamine H4 receptor [14] = molecular target: T3, Histamine H4 receptor; assay: Displacement of [3H]histamine from human histamine H4 receptor expressed in SK-N-MC cells
[15] = molecular target: Histamine H3 receptor (Cavia porcellus) (UniProt Q9JI35); assay: Antagonist activity at histamine H3 receptor in electrically-stimulated guinea pig ileum assessed as inhibition of (R)-alpha-methylhistamine-induced twitch contraction at upto 1 uM in presence of 1 uM mepyramine; assay type: functional, tissue-based; method in brief: as §4
[16] = molecular target: Histamine H1 receptor (Cavia porcellus) (UniProt P31389); assay: Antagonist activity at histamine H1 receptor in guinea pig terminal ileum at upto 1 uM; assay type: functional, tissue-based; method in brief: as §1
[17] = molecular target: Histamine H2 receptor (Cavia porcellus) (UniProt P47747); assay: Antagonist activity at histamine H2 receptor in guinea pig atrium assessed as changes in rate of spontaneous beat at upto 3 uM; assay type: functional, tissue-based; conditions: Cardiac atrium; method in brief: as §3

Histamine H3 receptor (Cavia porcellus), sequence (Q9JI35 whole entry): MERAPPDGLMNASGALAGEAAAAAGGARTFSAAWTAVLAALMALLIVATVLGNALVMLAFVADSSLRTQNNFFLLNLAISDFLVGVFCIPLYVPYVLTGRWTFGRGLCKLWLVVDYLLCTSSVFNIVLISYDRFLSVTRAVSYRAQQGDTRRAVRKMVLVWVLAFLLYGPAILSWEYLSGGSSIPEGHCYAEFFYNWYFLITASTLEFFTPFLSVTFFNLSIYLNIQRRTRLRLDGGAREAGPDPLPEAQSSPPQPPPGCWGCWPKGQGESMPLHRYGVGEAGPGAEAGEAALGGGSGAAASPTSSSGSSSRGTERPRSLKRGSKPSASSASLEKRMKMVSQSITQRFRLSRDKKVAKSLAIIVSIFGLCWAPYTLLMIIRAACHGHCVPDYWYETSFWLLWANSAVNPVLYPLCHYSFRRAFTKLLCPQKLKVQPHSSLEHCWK
T3 sequence (Q9H3N8 whole entry): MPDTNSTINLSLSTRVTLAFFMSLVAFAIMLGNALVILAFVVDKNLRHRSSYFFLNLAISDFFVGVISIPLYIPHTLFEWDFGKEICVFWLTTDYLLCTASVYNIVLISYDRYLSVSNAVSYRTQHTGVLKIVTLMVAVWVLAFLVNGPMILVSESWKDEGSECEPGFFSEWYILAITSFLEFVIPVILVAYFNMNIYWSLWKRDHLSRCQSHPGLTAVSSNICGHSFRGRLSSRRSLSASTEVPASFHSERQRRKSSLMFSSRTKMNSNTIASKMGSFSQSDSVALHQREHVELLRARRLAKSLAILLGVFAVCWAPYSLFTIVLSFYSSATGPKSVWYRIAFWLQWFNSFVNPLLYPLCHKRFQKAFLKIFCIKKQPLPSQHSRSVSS
Histamine H3 receptor (Rattus norvegicus, UniProt Q9QYN8), sequence (Q9QYN8 whole entry): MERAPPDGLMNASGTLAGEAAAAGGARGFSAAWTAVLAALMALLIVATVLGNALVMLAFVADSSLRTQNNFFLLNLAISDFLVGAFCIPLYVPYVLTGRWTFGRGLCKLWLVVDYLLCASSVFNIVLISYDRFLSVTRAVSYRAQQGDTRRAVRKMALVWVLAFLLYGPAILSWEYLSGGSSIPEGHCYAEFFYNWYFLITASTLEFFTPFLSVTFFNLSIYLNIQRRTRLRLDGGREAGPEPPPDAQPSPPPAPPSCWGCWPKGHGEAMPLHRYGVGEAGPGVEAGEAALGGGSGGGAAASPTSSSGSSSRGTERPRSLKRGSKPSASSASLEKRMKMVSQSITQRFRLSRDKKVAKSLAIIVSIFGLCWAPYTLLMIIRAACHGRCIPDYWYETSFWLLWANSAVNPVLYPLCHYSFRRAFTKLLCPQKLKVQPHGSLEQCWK
T2 sequence (Q9Y5N1 whole entry): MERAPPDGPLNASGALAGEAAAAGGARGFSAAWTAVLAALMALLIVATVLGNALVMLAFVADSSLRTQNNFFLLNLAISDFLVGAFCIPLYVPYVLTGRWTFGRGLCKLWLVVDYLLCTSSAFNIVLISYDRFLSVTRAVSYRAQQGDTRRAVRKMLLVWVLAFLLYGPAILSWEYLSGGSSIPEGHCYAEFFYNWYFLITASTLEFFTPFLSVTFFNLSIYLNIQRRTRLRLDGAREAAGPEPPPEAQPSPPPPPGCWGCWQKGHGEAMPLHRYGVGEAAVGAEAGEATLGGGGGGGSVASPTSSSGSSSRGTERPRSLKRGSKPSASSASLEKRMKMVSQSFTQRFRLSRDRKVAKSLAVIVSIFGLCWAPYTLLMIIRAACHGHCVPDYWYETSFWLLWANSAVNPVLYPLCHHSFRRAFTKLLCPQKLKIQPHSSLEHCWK
Histamine H2 receptor (Cavia porcellus), sequence (P47747 whole entry): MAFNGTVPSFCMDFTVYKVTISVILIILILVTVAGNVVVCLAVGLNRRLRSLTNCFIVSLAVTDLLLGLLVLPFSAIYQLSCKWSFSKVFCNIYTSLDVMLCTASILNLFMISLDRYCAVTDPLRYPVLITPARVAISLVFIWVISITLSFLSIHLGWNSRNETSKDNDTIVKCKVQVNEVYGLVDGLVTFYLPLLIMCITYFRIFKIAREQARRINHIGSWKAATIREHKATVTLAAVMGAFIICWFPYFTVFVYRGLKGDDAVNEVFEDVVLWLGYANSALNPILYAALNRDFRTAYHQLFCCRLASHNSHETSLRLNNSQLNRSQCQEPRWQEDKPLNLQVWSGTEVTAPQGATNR
Histamine H1 receptor (Cavia porcellus), sequence (P31389 whole entry): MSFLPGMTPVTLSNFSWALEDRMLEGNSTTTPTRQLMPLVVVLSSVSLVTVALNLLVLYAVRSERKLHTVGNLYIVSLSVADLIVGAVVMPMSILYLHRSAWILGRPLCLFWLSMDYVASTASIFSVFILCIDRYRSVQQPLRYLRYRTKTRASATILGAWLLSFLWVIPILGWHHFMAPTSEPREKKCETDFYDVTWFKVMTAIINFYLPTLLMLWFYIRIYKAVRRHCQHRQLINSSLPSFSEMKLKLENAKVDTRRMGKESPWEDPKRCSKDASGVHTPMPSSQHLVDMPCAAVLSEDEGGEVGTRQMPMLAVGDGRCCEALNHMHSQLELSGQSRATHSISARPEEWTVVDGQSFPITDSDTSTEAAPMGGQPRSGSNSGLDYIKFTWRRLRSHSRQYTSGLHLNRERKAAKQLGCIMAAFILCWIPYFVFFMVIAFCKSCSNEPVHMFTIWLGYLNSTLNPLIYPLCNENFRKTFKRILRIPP

Structure (SMILES) | inhibition [1] [%] | Activity [2] | Ki (Histamine H3 receptor [3]) [µM] | Activity (SK-N-MC [4]) | Activity (SK-N-MC [5]) | Activity [6] | Activity (Histamine H4 receptor [7]) | pKb [8] | Ki (Histamine H3 receptor [9]) [µM] | pKb (Histamine H3 receptor [10]) | IC50 (Acetylcholinesterase) [µM] | Activity [11] | pD2 [12] | Activity [13] | Ki (Histamine H4 receptor [14]) [µM] | Activity [15] | Activity [16] | Activity [17] | pKb [12]
c1cc(-c2ccc(CN3CCCCC3)cc2)ccc1CCN1CCCCC1 | 91 | inactive | 0.002 | Not toxic | Not toxic | inactive | inactive | 8.73 | 0.00832 | 9.28 | 1.1 |  |  |  |  |  |  |  | 
CC1CC(C)CN(Cc2ccc(-c3ccc(CN4CC(C)CC(C)C4)cc3)cc2)C1 (centres undefined) |  |  |  | Not toxic | Not toxic |  |  |  |  | 6.19 |  | inactive | 5.08 | inactive | 13.8 |  |  |  | 
CC(=O)N1CCN(Cc2ccc(-c3ccc(CN4CCN(C(C)=O)CC4)cc3)cc2)CC1 |  |  |  | Not toxic | Not toxic |  | inactive |  |  | 6.7 |  | inactive | 4.81 | inactive |  | inactive |  |  | 
CCCCCNCc1ccc(-c2ccc(CNCCCCC)cc2)cc1 |  |  |  | Not toxic | Not toxic | inactive |  |  |  | 6.51 |  | inactive |  |  | 6.46 | inactive | inactive |  | 
CCCN(CCC)Cc1ccc(-c2ccc(CCN3CCCCC3)cc2)cc1 | 80 | inactive | 0.00389 | Not toxic | Not toxic | inactive | inactive | 7.98 | 0.0107 | 8.82 | 6.76 |  |  |  |  |  |  |  | 
c1cc(-c2ccc(CN3CCCCC3)cc2)ccc1CNC1CCCCC1 | 73 | inactive |  | Not toxic | Not toxic | inactive | inactive | 7.59 |  | 8.03 | 5.75 |  |  |  |  |  |  |  | 
c1cc(-c2ccc(CN3CCCCC3)cc2)ccc1CN1CCCCC1 | 82 |  | 0.00339 | Not toxic | Not toxic |  |  | 8.58 |  | 8.77 | 5.89 |  | 4.84 | inactive | 25.1 |  |  |  | 
N#Cc1ccc(OCc2ccc(-c3ccc(CN4CCCCC4)cc3)cc2)cc1 |  | inactive | 0.0759 | Not toxic | Not toxic | inactive | inactive | 7.27 | 0.0708 | 7.27 |  | inactive |  |  |  |  |  |  | 
c1cc(-c2ccc(CNC3CCCCC3)cc2)ccc1CNC1CCCCC1 | 70 |  |  | Not toxic | Not toxic | inactive | inactive | 5.82 |  | 6.54 | 5.13 |  |  |  |  |  | inactive |  | 
CC1CC(C)CN(Cc2ccc(-c3ccc(CN4CCCCC4)cc3)cc2)C1 (centres undefined) | 91 |  | 0.000871 | Not toxic | Not toxic |  | inactive | 9.02 | 0.0024 | 8.48 | 2.4 |  |  |  |  |  |  | inactive | 6.15
CN(Cc1ccc(-c2ccc(CN(C)C3CCCCC3)cc2)cc1)C1CCCCC1 | 57 |  |  | Not toxic | Not toxic | inactive |  | 7.45 |  | 7.27 | 1.66 |  | 5.24 |  | 6.46 |  |  |  | 
CCCN(CCC)Cc1ccc(-c2ccc(CC(=O)N3CCCCC3)cc2)cc1 | 65 |  | 0.251 | Not toxic | Not toxic | inactive | inactive | 7.24 | 0.178 | 6.96 | 10.5 |  |  |  |  |  |  |  | 5.44
